Results reported in ChEMBL document CHEMBL1629640, “Antimicrobial activities of jadomycin B and structurally related analogues” (2009).
Converted amounts (≈) assume the structure as drawn.

Columns and labels:
[1] = test system: Pseudomonas aeruginosa; assay: Antimicrobial activity against Pseudomonas aeruginosa H188 by broth microdilution method; type: functional
Method in brief: (§1)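 Preliminary screen by broth microdilution. Jadomycins dissolved in 100% DMSO and diluted to a 2.56 mg ml−1 working stock in 5% DMSO. First well held 0.5% DMSO final, followed by twofold serial dilutions in broth. A DMSO-only control was included. Strains were grown in Mueller-Hinton broth to mid-log, diluted 100-fold, incubated 4 h, then diluted 10−6. Plates were incubated overnight and growth was read visually. MIC defined as growth ≤ half of control. Three replicates.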

[2] = test system: Bacillus subtilis; assay: Antimicrobial activity against Bacillus subtilis C971 by broth microdilution method; type: functional; method in brief: as §1
[3] = test system: Pseudomonas aeruginosa; assay: Antimicrobial activity against Pseudomonas aeruginosa H187 by broth microdilution method; type: functional; method in brief: as §1
[4] = test system: Staphylococcus epidermidis; assay: Antimicrobial activity against Staphylococcus epidermidis C960 by broth microdilution method; type: functional; method in brief: as §1
[5] = test system: Staphylococcus aureus; assay: Antimicrobial activity against Staphylococcus aureus C622 by broth microdilution method; type: functional
Method in brief: (§2)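 Preliminary MIC screen by twofold serial broth microdilution in Mueller-Hinton broth, 0.5% DMSO final, with a DMSO-only control. Overnight mid-log cultures were diluted 100-fold, grown 4 h, then diluted 10−6 and added to wells. Plates were incubated overnight and growth read visually. Inhibition was defined as growth ≤ half of control. Three replicates per strain.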

[6] = test system: Staphylococcus epidermidis; assay: Antimicrobial activity against Staphylococcus epidermidis isolate C621 by broth microdilution method; type: functional; method in brief: as §1
[7] = test system: Enterococcus faecalis; assay: Antimicrobial activity against Enterococcus faecalis C625 by broth microdilution method; type: functional; method in brief: as §1
[8] = test system: Staphylococcus aureus; assay: Antimicrobial activity against Staphylococcus aureus 305 by broth microdilution method; type: functional; method in brief: as §2
[9] = test system: Staphylococcus aureus; assay: Antimicrobial activity against methicillin-resistant Staphylococcus aureus C623 by broth microdilution method; type: functional; method in brief: as §2
[10] = test system: Staphylococcus aureus; assay: Antimicrobial activity against Staphylococcus aureus Becker CP8 by broth microdilution method; type: functional; method in brief: as §2
[11] = test system: Staphylococcus aureus; assay: Antimicrobial activity against Staphylococcus aureus ATCC 55804 by broth microdilution method
[12] = test system: Staphylococcus aureus; assay: Antimicrobial activity against Staphylococcus aureus 305 by CLSI method; type: functional
Method in brief: (§3)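 MIC by CLSI broth microdilution in cation-adjusted Mueller-Hinton broth at 5 × 10^5 CFU ml−1 final (5 × 10^4 CFU/well).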

[13] = test system: Staphylococcus aureus; assay: Antimicrobial activity against methicillin-resistant Staphylococcus aureus C623 by CLSI method; type: functional; method in brief: as §3
[14] = test system: Staphylococcus epidermidis; assay: Antimicrobial activity against Staphylococcus epidermidis C960 by CLSI method; type: functional

SMILES	MIC [1]	MIC [2]	MIC [3]	MIC [4]	MIC [5]	MIC [6]	MIC [7]	MIC [8]	MIC [9]	MIC [10]	MIC [11]	MIC [12]	MIC [13]	MIC [14]
CC[C@H]1OC(=O)[C@H](C)[C@@H](O[C@H]2C[C@@](C)(OC)[C@@H](O)[C@H](C)O2)[C@H](C)[C@@H](O[C@@H]2O[C@H](C)C[C@H](N(C)C)[C@H]2O)[C@](C)(O)C[C@@H](C)C(=O)[C@H](C)[C@@H](O)[C@]1(C)O [ERYTHROMYCIN]	> 2 µg/mL	< 0.125 µg/mL	> 2 µg/mL	< 0.125 µg/mL	< 1 µg/mL	< 0.125 µg/mL	1 µg/mL (≈ 1.36 µM)	< 0.25 µg/mL	> 128 µg/mL	< 0.25 µg/mL	< 0.25 µg/mL			
Cc1cc(O)c2c(c1)[C@@H]1OC(=O)CN1C1=C2C(=O)c2cccc(O[C@H]3C[C@@H](O)[C@@H](O)[C@H](C)O3)c2C1=O [JADOMYCIN G]	> 128 µg/mL	64 µg/mL (≈ 130 µM)	> 128 µg/mL	2 µg/mL (≈ 4.05 µM)	64 µg/mL (≈ 130 µM)	8 µg/mL (≈ 16.2 µM)	> 128 µg/mL	64 µg/mL (≈ 130 µM)	32 µg/mL (≈ 64.8 µM)	32 µg/mL (≈ 64.8 µM)	64 µg/mL (≈ 130 µM)	> 128 µg/mL	> 128 µg/mL	32 µg/mL (≈ 64.8 µM)
Cc1cc(O)c2c(c1)[C@@H]1OC(=O)[C@H](CC(C)C)N1C1=C2C(=O)c2cccc(O[C@H]3C[C@@H](O)[C@@H](O)[C@H](C)O3)c2C1=O [JADOMYCIN L]	> 128 µg/mL	16 µg/mL (≈ 29.1 µM)	> 128 µg/mL	< 1 µg/mL	< 1 µg/mL	4 µg/mL (≈ 7.28 µM)	> 128 µg/mL	8 µg/mL (≈ 14.6 µM)	< 1 µg/mL	8 µg/mL (≈ 14.6 µM)	16 µg/mL (≈ 29.1 µM)	8 µg/mL (≈ 14.6 µM)	8 µg/mL (≈ 14.6 µM)	0.5 µg/mL (≈ 0.91 µM)
Cc1cc(O)c2c(c1)[C@@H]1NC(=O)C[C@@H](C(=O)O)N1C1=C2C(=O)c2cccc(O[C@H]3C[C@@H](O)[C@@H](O)[C@H](C)O3)c2C1=O [JADOMYCIN N]	> 128 µg/mL	32 µg/mL (≈ 58.1 µM)	> 128 µg/mL	< 1 µg/mL	32 µg/mL (≈ 58.1 µM)	8 µg/mL (≈ 14.5 µM)	> 128 µg/mL	8 µg/mL (≈ 14.5 µM)	16 µg/mL (≈ 29.1 µM)	16 µg/mL (≈ 29.1 µM)	32 µg/mL (≈ 58.1 µM)	> 128 µg/mL	128 µg/mL (≈ 233 µM)	16 µg/mL (≈ 29.1 µM)
Cc1cc(O)c2c(c1)[C@@H]1OC(=O)[C@@H]([C@H](C)O)N1C1=C2C(=O)c2cccc(O[C@H]3C[C@@H](O)[C@@H](O)[C@H](C)O3)c2C1=O [JADOMYCIN DT]	> 128 µg/mL	64 µg/mL (≈ 119 µM)	> 128 µg/mL	2 µg/mL (≈ 3.72 µM)	16 µg/mL (≈ 29.8 µM)	8 µg/mL (≈ 14.9 µM)	> 128 µg/mL	32 µg/mL (≈ 59.5 µM)	16 µg/mL (≈ 29.8 µM)	32 µg/mL (≈ 59.5 µM)	64 µg/mL (≈ 119 µM)	32 µg/mL (≈ 59.5 µM)	32 µg/mL (≈ 59.5 µM)	4 µg/mL (≈ 7.44 µM)
CC[C@H](C)[C@H]1C(=O)O[C@H]2c3cc(C)cc(O)c3C3=C(C(=O)c4c(O[C@H]5C[C@@H](O)[C@@H](O)[C@H](C)O5)cccc4C3=O)N12 [JADOMYCIN B]	> 128 µg/mL	4 µg/mL (≈ 7.28 µM)	> 128 µg/mL	< 1 µg/mL	2 µg/mL (≈ 3.64 µM)	< 1 µg/mL	32 µg/mL (≈ 58.2 µM)	< 1 µg/mL	< 1 µg/mL	2 µg/mL (≈ 3.64 µM)	4 µg/mL (≈ 7.28 µM)	4 µg/mL (≈ 7.28 µM)	8 µg/mL (≈ 14.6 µM)	0.5 µg/mL (≈ 0.91 µM)
Cc1cc(O)c2c(c1)[C@@H]1OC(=O)[C@@H](CO)N1C1=C2C(=O)c2cccc(O[C@H]3C[C@@H](O)[C@@H](O)[C@H](C)O3)c2C1=O [JADOMYCIN DS]	> 128 µg/mL	16 µg/mL (≈ 30.6 µM)	> 128 µg/mL	1 µg/mL (≈ 1.91 µM)	8 µg/mL (≈ 15.3 µM)	4 µg/mL (≈ 7.64 µM)	> 128 µg/mL	4 µg/mL (≈ 7.64 µM)	8 µg/mL (≈ 15.3 µM)	8 µg/mL (≈ 15.3 µM)	16 µg/mL (≈ 30.6 µM)	32 µg/mL (≈ 61.1 µM)	16 µg/mL (≈ 30.6 µM)	2 µg/mL (≈ 3.82 µM)
Cc1cc(O)c2c(c1)[C@@H]1OC(=O)[C@H]([C@H](C)O)N1C1=C2C(=O)c2cccc(O[C@H]3C[C@@H](O)[C@@H](O)[C@H](C)O3)c2C1=O [JADOMYCIN T]	> 128 µg/mL	8 µg/mL (≈ 14.9 µM)	> 128 µg/mL	< 1 µg/mL	8 µg/mL (≈ 14.9 µM)	2 µg/mL (≈ 3.72 µM)	> 128 µg/mL	4 µg/mL (≈ 7.44 µM)	8 µg/mL (≈ 14.9 µM)	4 µg/mL (≈ 7.44 µM)	16 µg/mL (≈ 29.8 µM)	64 µg/mL (≈ 119 µM)	32 µg/mL (≈ 59.5 µM)	1 µg/mL (≈ 1.86 µM)
Cc1cc(O)c2c(c1)[C@@H]1OC(=O)[C@H](Cc3ccc(O)cc3)N1C1=C2C(=O)c2cccc(O[C@H]3C[C@@H](O)[C@@H](O)[C@H](C)O3)c2C1=O [JADOMYCIN Y]	> 128 µg/mL	8 µg/mL (≈ 13.3 µM)	> 128 µg/mL	< 1 µg/mL	8 µg/mL (≈ 13.3 µM)	2 µg/mL (≈ 3.34 µM)	> 128 µg/mL	4 µg/mL (≈ 6.67 µM)	8 µg/mL (≈ 13.3 µM)	4 µg/mL (≈ 6.67 µM)	16 µg/mL (≈ 26.7 µM)			
CSCC[C@@H]1C(=O)O[C@H]2c3cc(C)cc(O)c3C3=C(C(=O)c4c(O[C@H]5C[C@@H](O)[C@@H](O)[C@H](C)O5)cccc4C3=O)N12 [JADOMYCIN DM]	> 128 µg/mL	16 µg/mL (≈ 28.2 µM)	> 128 µg/mL	< 1 µg/mL	2 µg/mL (≈ 3.52 µM)	2 µg/mL (≈ 3.52 µM)	> 128 µg/mL	32 µg/mL (≈ 56.4 µM)	4 µg/mL (≈ 7.05 µM)	16 µg/mL (≈ 28.2 µM)	64 µg/mL (≈ 113 µM)	32 µg/mL (≈ 56.4 µM)	16 µg/mL (≈ 28.2 µM)	2 µg/mL (≈ 3.52 µM)
Cc1cc(O)c2c(c1)[C@@H]1OC(=O)[C@H](Cc3ccccc3)N1C1=C2C(=O)c2cccc(O[C@H]3C[C@@H](O)[C@@H](O)[C@H](C)O3)c2C1=O [JADOMYCIN F]	> 128 µg/mL	16 µg/mL (≈ 27.4 µM)	> 128 µg/mL	< 1 µg/mL	1 µg/mL (≈ 1.71 µM)	2 µg/mL (≈ 3.43 µM)	> 128 µg/mL	4 µg/mL (≈ 6.85 µM)	1 µg/mL (≈ 1.71 µM)	8 µg/mL (≈ 13.7 µM)	16 µg/mL (≈ 27.4 µM)	4 µg/mL (≈ 6.85 µM)	8 µg/mL (≈ 13.7 µM)	0.5 µg/mL (≈ 0.857 µM)
Cc1cc(O)c2c(c1)[C@@H]1OC(=O)[C@H](CO)N1C1=C2C(=O)c2cccc(O[C@H]3C[C@@H](O)[C@@H](O)[C@H](C)O3)c2C1=O [JADOMYCIN S]	> 128 µg/mL	16 µg/mL (≈ 30.6 µM)	> 128 µg/mL	1 µg/mL (≈ 1.91 µM)		4 µg/mL (≈ 7.64 µM)	> 128 µg/mL	8 µg/mL (≈ 15.3 µM)		8 µg/mL (≈ 15.3 µM)	32 µg/mL (≈ 61.1 µM)	32 µg/mL (≈ 61.1 µM)	32 µg/mL (≈ 61.1 µM)	0.5 µg/mL (≈ 0.955 µM)
